Data published in ChEMBL document CHEMBL3596195, “Novel cajaninstilbene acid derivatives as antibacterial agents” (Eur J Med Chem, 2015).
≈ marks a conversion by molar mass, not a printed value.

Columns and labels:
[1] = tested on: Staphylococcus aureus; assay: Antibacterial activity against Staphylococcus aureus ATCC25923 assessed as bacterial growth inhibition after 24 hrs by broth dilution method; type: functional; details: ATCC25923, 24 h
[2] = tested on: Staphylococcus epidermidis; assay: Antibacterial activity against Staphylococcus epidermidis ATCC12228 assessed as bacterial growth inhibition after 24 hrs by broth dilution method; type: functional; details: ATCC12228, 24 h
[3] = tested on: Bacillus subtilis; assay: Antibacterial activity against Bacillus subtilis ATCC6633 assessed as bacterial growth inhibition after 24 hrs by broth dilution method; type: functional; details: ATCC6633, 24 h
[4] = tested on: Escherichia coli; assay: Antibacterial activity against Escherichia coli ATCC25922 assessed as bacterial growth inhibition after 24 hrs by broth dilution method; type: functional; details: ATCC25922, 24 h
[5] = tested on: Proteus vulgaris; assay: Antibacterial activity against Proteus vulgaris ATCC49101 assessed as bacterial growth inhibition after 24 hrs by broth dilution method; type: functional; details: ATCC49101, 24 h
[6] = tested on: Pseudomonas aeruginosa; assay: Antibacterial activity against Pseudomonas aeruginosa ATCC2785 assessed as bacterial growth inhibition after 24 hrs by broth dilution method; type: functional; details: ATCC2785, 24 h
[7] = tested on: Staphylococcus aureus; assay: Antibacterial activity against methicillin-resistant Staphylococcus aureus ATCC43300 assessed as bacterial growth inhibition after 24 hrs by broth dilution method; type: functional; details: ATCC43300, 24 h
[8] = tested on: Staphylococcus aureus; assay: Antibacterial activity against methicillin-resistant Staphylococcus aureus ATCC523512 assessed as bacterial growth inhibition after 24 hrs by broth dilution method; type: functional; details: ATCC523512, 24 h
[9] = tested on: Staphylococcus aureus; assay: Antibacterial activity against methicillin-resistant Staphylococcus aureus ATCC425055 assessed as bacterial growth inhibition after 24 hrs by broth dilution method; type: functional; details: ATCC425055, 24 h
[10] = tested on: Staphylococcus aureus; assay: Antibacterial activity against methicillin-resistant Staphylococcus aureus ATCC513045 assessed as bacterial growth inhibition after 24 hrs by broth dilution method; type: functional; details: ATCC513045, 24 h
[11] = tested on: Staphylococcus aureus; assay: Antibacterial activity against methicillin-resistant Staphylococcus aureus ATCC62202 assessed as bacterial growth inhibition after 24 hrs by broth dilution method; type: functional; details: ATCC62202, 24 h
[12] = tested on: Staphylococcus aureus; assay: Antibacterial activity against methicillin-resistant Staphylococcus aureus ATCC51033 assessed as bacterial growth inhibition after 24 hrs by broth dilution method; type: functional; details: ATCC51033, 24 h
[13] = tested on: Staphylococcus aureus; assay: Antibacterial activity against methicillin-resistant Staphylococcus aureus ATCC52056 assessed as bacterial growth inhibition after 24 hrs by broth dilution method; type: functional; details: ATCC52056, 24 h
[14] = tested on: Staphylococcus aureus; assay: Antibacterial activity against methicillin-resistant Staphylococcus aureus ATCC515992 assessed as bacterial growth inhibition after 24 hrs by broth dilution method; type: functional; details: ATCC515992, 24 h
[15] = tested on: Staphylococcus aureus; assay: Antibacterial activity against methicillin-resistant Staphylococcus aureus ATCC510019 assessed as bacterial growth inhibition after 24 hrs by broth dilution method; type: functional; details: ATCC510019, 24 h
[16] = tested on: Staphylococcus aureus; assay: Ratio of penicillin MIC to compound MIC for Staphylococcus aureus ATCC25923 after 24 hrs by broth dilution method; type: functional
[17] = tested on: Staphylococcus epidermidis; assay: Ratio of norfloxacin MIC to compound MIC for Staphylococcus epidermidis ATCC12228 after 24 hrs by broth dilution method; type: functional
[18] = Cytotoxicity against mouse RAW264.7 cells assessed as cell viability at 8 ug/ml after 72 hrs by MTT assay; type: cell-based; details: read-out: Activity
Method in brief: (§1)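 Mouse RAW 264.7 macrophages grown in DMEM with 10% FBS, 2 mM L-glutamine and penicillin/streptomycin at 37 °C, 5% CO2. Seeded at 10,000 cells/well for 12 h. Compound diluted 1000× from DMSO stock into 1% FBS medium (DMSO under 0.1%), over a concentration gradient, 72 h exposure. MTT formazan dissolved in DMSO for 45 min, absorbance read at 562 nm. Quadruplicate wells, at least three runs (N = 12).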

[19] = tested on: RAW264.7; assay: Cytotoxicity against mouse RAW264.7 cells assessed as inhibition of cell viability after 72 hrs by MTT assay; type: cell-based; details: RAW264.7, 72 h; method in brief: as §1
[20] = Selectivity index, ratio of IC50 for mouse RAW264.7 cells to MIC for Staphylococcus aureus ATCC25923; type: toxicity; details: read-out: Selectivity Index
Method in brief: (§2)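 SI = IC50 in mouse RAW 264.7 macrophages divided by broth-dilution MIC. For cytotoxicity, cells in DMEM/10% FBS/2 mM L-glutamine were seeded at 10,000/well for 12 h. They were then dosed across a concentration gradient in 1% FBS medium with DMSO below 0.1% for 72 h. Read-out was MTT, absorbance 562 nm, 4 wells × at least 3 runs.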

[21] = Selectivity index, ratio of IC50 for mouse RAW264.7 cells to MIC for Staphylococcus epidermidis ATCC12228; type: toxicity; details: read-out: Selectivity Index; method in brief: as §2
[22] = Selectivity index, ratio of IC50 for mouse RAW264.7 cells to MIC for Bacillus subtilis ATCC6633; type: toxicity; details: read-out: Selectivity Index; method in brief: as §2
[23] = Selectivity index, ratio of IC50 for mouse RAW264.7 cells to MIC for methicillin-resistant Staphylococcus aureus ATCC43300; type: toxicity; details: read-out: Selectivity Index; method in brief: as §2
[24] = Selectivity index, ratio of IC50 for mouse RAW264.7 cells to MIC for methicillin-resistant Staphylococcus aureus ATCC523512; type: toxicity; details: read-out: Selectivity Index; method in brief: as §2
[25] = Selectivity index, ratio of IC50 for mouse RAW264.7 cells to MIC for methicillin-resistant Staphylococcus aureus ATCC425055; type: toxicity; details: read-out: Selectivity Index; method in brief: as §2
[26] = Selectivity index, ratio of IC50 for mouse RAW264.7 cells to MIC for methicillin-resistant Staphylococcus aureus ATCC513045; type: toxicity; details: read-out: Selectivity Index; method in brief: as §2
[27] = Selectivity index, ratio of IC50 for mouse RAW264.7 cells to MIC for methicillin-resistant Staphylococcus aureus ATCC62202; type: toxicity; details: read-out: Selectivity Index; method in brief: as §2
[28] = Selectivity index, ratio of IC50 for mouse RAW264.7 cells to MIC for methicillin-resistant Staphylococcus aureus ATCC51033; type: toxicity; details: read-out: Selectivity Index; method in brief: as §2
[29] = Selectivity index, ratio of IC50 for mouse RAW264.7 cells to MIC for methicillin-resistant Staphylococcus aureus ATCC52056; type: toxicity; details: read-out: Selectivity Index; method in brief: as §2
[30] = Selectivity index, ratio of IC50 for mouse RAW264.7 cells to MIC for methicillin-resistant Staphylococcus aureus ATCC515992; type: toxicity; method in brief: as §2
[31] = Selectivity index, ratio of IC50 for mouse RAW264.7 cells to MIC for methicillin-resistant Staphylococcus aureus ATCC510019; type: toxicity; details: read-out: Selectivity Index; method in brief: as §2
[32] = tested on: Staphylococcus epidermidis; assay: Ratio of penicillin MIC to compound MIC for Staphylococcus epidermidis ATCC12228 after 24 hrs by broth dilution method; type: functional
Method in brief: (§3)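 MICs came from broth double dilution from 256 µg/mL in 5×10^5 cells/mL culture, 37 °C, 24 h, read visually as the lowest concentration without turbidity. The ratio is the reference antibiotic's MIC over the compound's MIC.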

[33] = tested on: Staphylococcus aureus; assay: Ratio of norfloxacin MIC to compound MIC for Staphylococcus aureus ATCC25923 after 24 hrs by broth dilution method; type: functional; method in brief: as §3
[34] = tested on: Bacillus subtilis; assay: Ratio of norfloxacin MIC to compound MIC for Bacillus subtilis ATCC6633 after 24 hrs by broth dilution method; type: functional

| SMILES | MIC [1] [µg/mL] | MIC [2] [µg/mL] | MIC [3] [µg/mL] | MIC [4] [µg/mL] | MIC [5] [µg/mL] | MIC [6] [µg/mL] | MIC [7] [µg/mL] | MIC [8] [µg/mL] | MIC [9] [µg/mL] | MIC [10] [µg/mL] | MIC [11] [µg/mL] | MIC [12] [µg/mL] | MIC [13] [µg/mL] | MIC [14] [µg/mL] | MIC [15] [µg/mL] | Ratio [16] | viability at 72 h, 8 ug/ml [18] [%] | IC50 [19] [µg/mL] | selectivity ratio [20] | selectivity ratio [27] | also measured |
| --- | --- | --- | --- | --- | --- | --- | --- | --- | --- | --- | --- | --- | --- | --- | --- | --- | --- | --- | --- | --- | --- |
| COc1cc(/C=C/c2cccc(F)c2)c(C(=O)O)c(O)c1CC=C(C)C | 4 (≈ 11.2 µM) | 2 (≈ 5.61 µM) | 0.5 (≈ 1.4 µM) | > 128 | > 64 | > 64 | 1 (≈ 2.81 µM) | 2 (≈ 5.61 µM) | 2 (≈ 5.61 µM) | 2 (≈ 5.61 µM) | 0.5 (≈ 1.4 µM) | 1 (≈ 2.81 µM) | 0.5 (≈ 1.4 µM) | 1 (≈ 2.81 µM) | 1 (≈ 2.81 µM) | 64 | 91.7 | 20.2 (≈ 56.6 µM) | 5.04 | 5.04 | Ratio [17]: 8; selectivity ratio [21]: 5.04; selectivity ratio [22]: 5.04; selectivity ratio [23]: 5.04; selectivity ratio [24]: 5.04; selectivity ratio [25]: 5.04; selectivity ratio [26]: 5.04; selectivity ratio [28]: 5.04; selectivity ratio [29]: 40.3; selectivity ratio [30]: 20.2; selectivity ratio [31]: 20.2 |
| COc1cc(/C=C/c2ccc(C(F)(F)F)cc2)c(C(=O)O)c(O)c1CC=C(C)C | 2 (≈ 4.92 µM) | 2 (≈ 4.92 µM) | 1 (≈ 2.46 µM) | > 128 | > 64 | > 64 | 2 (≈ 4.92 µM) | 0.5 (≈ 1.23 µM) | 0.5 (≈ 1.23 µM) | 8 (≈ 19.7 µM) | 0.5 (≈ 1.23 µM) | 1 (≈ 2.46 µM) | 4 (≈ 9.84 µM) | 0.5 (≈ 1.23 µM) | 2 (≈ 4.92 µM) | 1 | 90.6 | 25.7 (≈ 63.3 µM) | 12.9 | 12.9 | Ratio [32]: 64; Ratio [33]: 8; selectivity ratio [21]: 12.9; selectivity ratio [22]: 12.9; selectivity ratio [23]: 12.9; selectivity ratio [24]: 12.9; selectivity ratio [25]: 12.9; selectivity ratio [26]: 12.9; selectivity ratio [28]: 12.9; selectivity ratio [29]: 6.43; selectivity ratio [30]: 51.4; selectivity ratio [31]: 12.9 |
| COc1cc(/C=C/c2ccccc2F)c(C(=O)O)c(O)c1CC=C(C)C | 4 (≈ 11.2 µM) | 1 (≈ 2.81 µM) | 0.5 (≈ 1.4 µM) | 64 (≈ 180 µM) | > 64 | > 64 | 1 (≈ 2.81 µM) | 2 (≈ 5.61 µM) | 0.5 (≈ 1.4 µM) | 2 (≈ 5.61 µM) | 0.5 (≈ 1.4 µM) | 1 (≈ 2.81 µM) | 2 (≈ 5.61 µM) | 2 (≈ 5.61 µM) | 2 (≈ 5.61 µM) | 64 | 92.7 | 24.7 (≈ 69.3 µM) | 6.17 | 6.17 | Ratio [17]: 8; selectivity ratio [21]: 6.17; selectivity ratio [22]: 6.17; selectivity ratio [23]: 6.17; selectivity ratio [24]: 6.17; selectivity ratio [25]: 6.17; selectivity ratio [26]: 6.17; selectivity ratio [28]: 6.17; selectivity ratio [29]: 12.3; selectivity ratio [30]: 12.3; selectivity ratio [31]: 12.3 |
| COc1cc(/C=C/c2ccc(F)cc2F)c(C(=O)O)c(O)c1CC=C(C)C | 1 (≈ 2.67 µM) | 0.5 (≈ 1.34 µM) | 2 (≈ 5.34 µM) | > 128 | > 64 | > 64 | 2 (≈ 5.34 µM) | 2 (≈ 5.34 µM) | 0.5 (≈ 1.34 µM) | 2 (≈ 5.34 µM) | 1 (≈ 2.67 µM) | 1 (≈ 2.67 µM) | 2 (≈ 5.34 µM) | 1 (≈ 2.67 µM) | 2 (≈ 5.34 µM) | 64 | 94.4 | 46.5 (≈ 124 µM) | 46.5 | 46.5 | Ratio [34]: 8; selectivity ratio [28]: 46.5; selectivity ratio [29]: 23.3; selectivity ratio [30]: 46.5; selectivity ratio [31]: 23.3 |
